Assay results reported in paper PMC3938282 (Journal of the American Chemical Society, 2013).
Each block holds one molecule with its values, some of them ahead of it.

Tests used:
Pkd1-WT [1] = biological target: T1, Pkd1-WT (Homo sapiens, UniProt Q15139); details: cited from earlier work
EphA4-WT = EphA4-WT (Homo sapiens, UniProt P54764); experiment: EphA4 auto-phosphorylation in transfected HEK-293T cells; assay type: cell-based
Kif5b-Ret-WT = Kif5b-Ret-WT (Homo sapiens, UniProt P07949+P33176); details: cited from earlier work
308 human kinases [2] = details: cited from earlier work; for share of all protein kinases targeted (same metric, more than 80% inhibition): 500 nM
EphA4-AS1 = experiment: EphA4 auto-phosphorylation in transfected HEK-293T cells; assay type: cell-based
Src-AS1 (Gly gatekeeper) = Src-AS1 (Gly gatekeeper) (Gallus gallus, UniProt P00523, T338G); experiment: in vitro kinase inhibition, seven-point dose-response; assay type: biochemical
v-Src-AS1 = experiment: inhibition of tyrosine phosphorylation in stably transfected 3T3 cells; assay type: cell-based, mouse
Src-WT = Src-WT (Gallus gallus, UniProt P00523); experiment: in vitro kinase inhibition, seven-point dose-response; assay type: biochemical
CK1ε = CK1ε (Homo sapiens, UniProt P49674); experiment: in vitro IC50 against PP-sensitive WT kinases; assay type: biochemical; details: read-out: IC50 CK1ε; mean ± SEM
In short: (§1)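 In vitro kinase inhibition. IC50 derived from a seven-point dose-response of test compound; values reported as mean with standard error of the mean.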

CKδ = CKδ (Homo sapiens, UniProt P48730); experiment: in vitro IC50 against PP-sensitive WT kinases; assay type: biochemical; details: read-out: IC50 CKδ; mean ± SEM
In short: as §1

308 human kinases [3] = experiment: kinase panel inhibition profiling; assay type: biochemical; details: 1 µM
In short: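 Single-point profiling of 308 human kinases: fraction of each kinase's activity inhibited by test compound at 1µM.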

Ret = Ret (Homo sapiens, UniProt P07949); experiment: in vitro IC50 against PP-sensitive WT kinases; assay type: biochemical; details: read-out: IC50 Ret; mean ± SEM
In short: as §1

Kif5b-Ret-AS2 = Kif5b-Ret-AS2 (Homo sapiens, UniProt P07949+P33176, V804A); experiment: Ret auto-phosphorylation at Y905 in 3T3 mouse cells; assay type: cell-based
In short: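 Mouse 3T3 cells expressing Kif5b-Ret-AS2 or Kif5b-Ret-WT were exposed to test compound at 10µM, 3.3µM and 1.1µM. Read-out was Ret auto-phosphorylation at Y905.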

Pkd1 = Pkd1 (Homo sapiens, UniProt Q15139); experiment: in vitro IC50 against PP-sensitive WT kinases; assay type: biochemical; details: read-out: IC50 Pkd1; mean ± SEM
In short: as §1

Ptk6 = Ptk6 (Homo sapiens, UniProt Q13882); experiment: in vitro IC50 against PP-sensitive WT kinases; assay type: biochemical; details: read-out: IC50 Ptk6; mean ± SEM
In short: as §1

EphA1 = EphA1 (Homo sapiens, UniProt P21709); experiment: in vitro IC50 against PP-sensitive WT kinases; assay type: biochemical; details: read-out: IC50 EphA1; mean ± SEM
In short: as §1

v-Src-WT = experiment: inhibition of tyrosine phosphorylation in stably transfected 3T3 cells; assay type: cell-based, mouse
Pkd1-WT [4] = biological target: T1, Pkd1-WT; experiment: Pkd auto-phosphorylation at S916 in transfected HEK-293T cells; assay type: cell-based; details: 625nM - 10µM
In short: (§2)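 HEK-293T cells transiently transfected with Pkd1-WT or Pkd1-AS1. Cells treated with test compound across 625nM - 10µM, then assessed for Pkd auto-phosphorylation at S916.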

Pkd1-AS1 = experiment: as above; assay type: cell-based; details: 625nM - 10µM
In short: as §2

Pkd1-AS2 = Pkd1-AS2 inhibition in cells; assay type: cell-based
Src-AS2 (Ala gatekeeper) = Src-AS2 (Ala gatekeeper) (Gallus gallus, UniProt P00523, T338A); experiment: in vitro kinase inhibition, seven-point dose-response; assay type: biochemical
Pkd2 = Pkd2 (Homo sapiens, UniProt Q9BZL6); experiment: in vitro IC50 against PP-sensitive WT kinases; assay type: biochemical; details: read-out: IC50 Pkd2; mean ± SEM
In short: as §1

Ack = Ack (Homo sapiens, UniProt Q07912); experiment: in vitro IC50 against PP-sensitive WT kinases; assay type: biochemical; details: read-out: IC50 Ack; mean ± SEM
In short: as §1

[5] = N12-butylamine derivative of the C7-iso-butyl staralog

T1 sequence (Q15139 whole entry): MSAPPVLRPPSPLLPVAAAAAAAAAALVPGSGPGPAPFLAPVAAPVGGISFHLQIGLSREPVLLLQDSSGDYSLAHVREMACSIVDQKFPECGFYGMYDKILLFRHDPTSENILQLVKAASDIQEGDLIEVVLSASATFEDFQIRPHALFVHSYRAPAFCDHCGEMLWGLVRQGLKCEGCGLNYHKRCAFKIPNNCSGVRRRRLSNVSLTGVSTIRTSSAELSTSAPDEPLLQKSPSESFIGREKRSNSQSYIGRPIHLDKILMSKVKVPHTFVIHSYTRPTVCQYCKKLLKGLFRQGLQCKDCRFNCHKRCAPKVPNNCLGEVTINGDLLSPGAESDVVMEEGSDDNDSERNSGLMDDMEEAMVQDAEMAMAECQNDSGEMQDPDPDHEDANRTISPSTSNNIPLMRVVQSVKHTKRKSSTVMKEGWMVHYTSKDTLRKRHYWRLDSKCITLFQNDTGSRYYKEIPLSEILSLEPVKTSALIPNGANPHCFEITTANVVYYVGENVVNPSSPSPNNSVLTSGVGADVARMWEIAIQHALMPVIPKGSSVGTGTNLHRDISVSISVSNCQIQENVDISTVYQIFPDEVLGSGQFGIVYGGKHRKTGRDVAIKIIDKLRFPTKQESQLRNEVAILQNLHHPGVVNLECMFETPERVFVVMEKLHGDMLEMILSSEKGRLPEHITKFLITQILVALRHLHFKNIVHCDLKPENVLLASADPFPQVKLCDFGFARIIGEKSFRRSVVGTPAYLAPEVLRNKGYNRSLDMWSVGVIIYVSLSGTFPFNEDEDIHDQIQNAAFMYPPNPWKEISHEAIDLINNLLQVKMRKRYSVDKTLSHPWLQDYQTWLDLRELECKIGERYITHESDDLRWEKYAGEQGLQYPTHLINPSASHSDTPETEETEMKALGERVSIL
Chain of Ret (P07949 29-1114): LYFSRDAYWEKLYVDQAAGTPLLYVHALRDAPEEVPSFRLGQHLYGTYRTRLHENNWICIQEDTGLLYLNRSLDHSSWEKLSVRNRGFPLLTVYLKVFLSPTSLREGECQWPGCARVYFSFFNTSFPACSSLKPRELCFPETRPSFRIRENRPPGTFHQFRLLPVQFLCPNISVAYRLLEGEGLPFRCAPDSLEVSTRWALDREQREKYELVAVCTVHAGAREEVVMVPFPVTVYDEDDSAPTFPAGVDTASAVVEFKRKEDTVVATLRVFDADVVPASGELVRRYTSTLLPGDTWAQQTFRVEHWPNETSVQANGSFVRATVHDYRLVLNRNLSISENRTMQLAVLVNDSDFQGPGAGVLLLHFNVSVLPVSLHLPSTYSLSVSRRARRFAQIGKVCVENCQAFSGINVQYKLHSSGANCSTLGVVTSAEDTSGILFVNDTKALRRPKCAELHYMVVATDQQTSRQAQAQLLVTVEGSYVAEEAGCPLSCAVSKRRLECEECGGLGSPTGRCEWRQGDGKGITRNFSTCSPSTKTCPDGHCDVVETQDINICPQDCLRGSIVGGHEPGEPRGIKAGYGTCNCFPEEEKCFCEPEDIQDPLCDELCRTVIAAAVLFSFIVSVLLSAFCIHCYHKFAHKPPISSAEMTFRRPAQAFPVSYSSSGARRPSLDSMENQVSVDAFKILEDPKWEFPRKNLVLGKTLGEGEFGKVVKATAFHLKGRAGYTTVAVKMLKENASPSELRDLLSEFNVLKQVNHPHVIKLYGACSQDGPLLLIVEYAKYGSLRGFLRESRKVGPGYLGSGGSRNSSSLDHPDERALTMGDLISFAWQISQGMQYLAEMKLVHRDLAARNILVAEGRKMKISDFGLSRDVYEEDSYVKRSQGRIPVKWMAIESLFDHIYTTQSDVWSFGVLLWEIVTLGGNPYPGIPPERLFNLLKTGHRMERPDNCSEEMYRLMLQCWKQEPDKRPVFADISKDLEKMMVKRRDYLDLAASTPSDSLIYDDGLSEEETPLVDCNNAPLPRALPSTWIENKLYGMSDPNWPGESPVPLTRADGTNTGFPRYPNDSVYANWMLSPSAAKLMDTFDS
Chain of CK1ε (P49674 whole entry): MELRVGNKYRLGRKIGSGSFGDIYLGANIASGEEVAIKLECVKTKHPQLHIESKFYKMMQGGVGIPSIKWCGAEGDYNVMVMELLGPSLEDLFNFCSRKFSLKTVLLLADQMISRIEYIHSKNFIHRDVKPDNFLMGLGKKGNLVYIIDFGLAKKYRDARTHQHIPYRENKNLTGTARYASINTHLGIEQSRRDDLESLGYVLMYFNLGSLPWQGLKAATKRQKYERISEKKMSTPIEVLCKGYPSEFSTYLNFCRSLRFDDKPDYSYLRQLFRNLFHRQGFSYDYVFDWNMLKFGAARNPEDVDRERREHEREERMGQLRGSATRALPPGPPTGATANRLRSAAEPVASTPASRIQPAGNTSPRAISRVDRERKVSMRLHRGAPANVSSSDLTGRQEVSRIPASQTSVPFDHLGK
Chain of Ptk6 (Q13882 whole entry): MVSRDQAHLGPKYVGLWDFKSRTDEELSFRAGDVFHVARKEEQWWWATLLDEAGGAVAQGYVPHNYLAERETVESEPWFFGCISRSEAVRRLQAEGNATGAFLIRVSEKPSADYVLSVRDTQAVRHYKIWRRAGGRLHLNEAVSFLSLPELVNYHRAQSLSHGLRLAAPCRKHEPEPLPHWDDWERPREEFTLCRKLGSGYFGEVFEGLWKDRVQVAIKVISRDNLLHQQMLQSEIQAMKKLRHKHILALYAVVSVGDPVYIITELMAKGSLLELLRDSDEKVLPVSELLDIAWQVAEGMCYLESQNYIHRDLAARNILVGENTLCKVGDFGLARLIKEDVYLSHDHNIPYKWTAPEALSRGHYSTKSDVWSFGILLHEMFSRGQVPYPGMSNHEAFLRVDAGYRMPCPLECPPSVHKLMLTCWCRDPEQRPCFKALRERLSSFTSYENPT
Chain of Pkd1 (Q15139 whole entry): as the sequence (Q15139 whole entry) above
Chain of Ack (Q07912 whole entry): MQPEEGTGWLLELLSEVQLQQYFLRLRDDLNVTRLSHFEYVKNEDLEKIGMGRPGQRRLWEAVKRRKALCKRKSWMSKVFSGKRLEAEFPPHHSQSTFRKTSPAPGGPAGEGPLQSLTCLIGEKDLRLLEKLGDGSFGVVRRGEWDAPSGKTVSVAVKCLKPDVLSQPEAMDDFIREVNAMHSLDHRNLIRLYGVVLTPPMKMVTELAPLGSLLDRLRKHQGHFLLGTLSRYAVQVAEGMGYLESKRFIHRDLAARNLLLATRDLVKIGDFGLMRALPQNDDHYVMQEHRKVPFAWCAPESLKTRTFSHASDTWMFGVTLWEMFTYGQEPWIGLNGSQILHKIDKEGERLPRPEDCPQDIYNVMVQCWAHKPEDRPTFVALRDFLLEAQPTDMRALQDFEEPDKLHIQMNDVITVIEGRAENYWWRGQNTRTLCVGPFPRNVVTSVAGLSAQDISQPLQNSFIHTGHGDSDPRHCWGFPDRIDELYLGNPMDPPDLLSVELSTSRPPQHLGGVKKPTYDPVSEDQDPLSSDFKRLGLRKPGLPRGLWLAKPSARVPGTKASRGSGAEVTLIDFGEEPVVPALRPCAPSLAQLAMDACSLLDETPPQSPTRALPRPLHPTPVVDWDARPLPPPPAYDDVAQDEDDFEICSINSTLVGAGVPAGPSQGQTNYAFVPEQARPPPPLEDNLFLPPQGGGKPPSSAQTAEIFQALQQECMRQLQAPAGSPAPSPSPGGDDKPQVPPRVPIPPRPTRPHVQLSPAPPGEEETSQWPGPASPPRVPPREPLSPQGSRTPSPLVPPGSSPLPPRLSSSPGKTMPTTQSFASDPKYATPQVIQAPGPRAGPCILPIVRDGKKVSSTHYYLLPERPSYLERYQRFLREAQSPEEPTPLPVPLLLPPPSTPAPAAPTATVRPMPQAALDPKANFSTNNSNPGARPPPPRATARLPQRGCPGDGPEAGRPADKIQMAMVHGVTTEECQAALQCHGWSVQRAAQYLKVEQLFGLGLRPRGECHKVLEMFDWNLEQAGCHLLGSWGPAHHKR
Chain of EphA1 (P21709 26-976): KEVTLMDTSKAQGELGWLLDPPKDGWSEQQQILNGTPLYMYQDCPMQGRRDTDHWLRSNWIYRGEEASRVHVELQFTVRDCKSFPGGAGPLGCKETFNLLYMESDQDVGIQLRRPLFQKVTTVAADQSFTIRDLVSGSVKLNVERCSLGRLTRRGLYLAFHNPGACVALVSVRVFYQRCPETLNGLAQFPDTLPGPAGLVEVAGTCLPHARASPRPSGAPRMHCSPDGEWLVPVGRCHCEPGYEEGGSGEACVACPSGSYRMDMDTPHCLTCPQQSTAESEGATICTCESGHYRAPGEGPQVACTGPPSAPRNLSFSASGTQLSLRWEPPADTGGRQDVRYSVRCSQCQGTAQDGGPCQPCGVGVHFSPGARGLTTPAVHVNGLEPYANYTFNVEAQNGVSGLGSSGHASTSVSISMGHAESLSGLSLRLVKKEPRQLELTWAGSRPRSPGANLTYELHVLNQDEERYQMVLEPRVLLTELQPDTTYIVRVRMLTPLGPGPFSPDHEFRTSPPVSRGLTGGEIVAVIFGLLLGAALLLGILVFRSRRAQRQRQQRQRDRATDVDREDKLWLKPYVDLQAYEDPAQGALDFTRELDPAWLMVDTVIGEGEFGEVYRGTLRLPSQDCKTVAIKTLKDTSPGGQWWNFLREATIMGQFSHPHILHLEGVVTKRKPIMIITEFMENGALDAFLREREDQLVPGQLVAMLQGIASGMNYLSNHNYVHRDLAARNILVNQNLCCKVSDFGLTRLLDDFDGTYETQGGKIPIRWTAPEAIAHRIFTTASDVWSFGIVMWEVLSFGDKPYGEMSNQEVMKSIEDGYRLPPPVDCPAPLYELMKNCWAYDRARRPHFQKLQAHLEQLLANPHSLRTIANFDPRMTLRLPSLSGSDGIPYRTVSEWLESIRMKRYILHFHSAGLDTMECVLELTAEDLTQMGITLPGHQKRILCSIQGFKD

Structure (SMILES): CC(C)(C)n1nc(-c2cccc3ccccc23)c2c(N)ncnc21 [Star 1NA-PP1, 1NA-PP1]
inhibition of Pkd1 WT kinase (in words) (Pkd1-WT [1]): weakly inhibited at higher drug concentrations | concentrations at which EphA4-WT activity is inhibited (EphA4-WT): ≥ 2.5 µM | inhibition of Ret WT kinase (in words) (Kif5b-Ret-WT): weakly inhibited at higher drug concentrations | share of kinases inhibited by more than 80% (308 human kinases [2]): 4.5% | inhibition of EphA4-AS1 allele (EphA4-AS1; at ≥2.5µM): greater than 90%

Structure (SMILES): CC(C)(C)n1nc(Cc2cccc3ccccc23)c2c(N)ncnc21 [Star 1NM-PP1, 1NM-PP1]
share of kinases inhibited by more than 80% (308 human kinases [2]): 1.2%

activity/potency towards Src-AS1 (in words) (Src-AS1 (Gly gatekeeper)): most potent
Structure (SMILES): CC(C)C[C@@H]1NC(=O)c2c1c1c3ccccc3[nH]c1c1[nH]c3ccccc3c21 [Star 1]
concentration giving robust inhibition of v-Src-AS1 mediated phosphorylation (v-Src-AS1): below 1 µM | relative potency against v-Src-AS1 in cells (in words) (v-Src-AS1): weakest

Structure (SMILES): Cc1cccc(Cc2nn(C(C)(C)C)c3ncnc(N)c23)c1 [Star 3MB-PP1, 3MB-PP1]
share of kinases inhibited by more than 80% (308 human kinases [2]): 1.2%

IC50 (Src-WT; read-out: IC50 toward Src-WT): > 5 µM | IC50 (CK1ε): > 5 µM | improvement in potency toward Src-AS1 (Src-AS1 (Gly gatekeeper); [5]): ~ ten-fold | IC50 (CKδ): > 5 µM | highest inhibition of any single kinase in the panel (308 human kinases [3]): ≤ 80% | IC50 (Ret): > 5 µM | inhibition of Ret-AS2 autophosphorylation (in words) (Kif5b-Ret-AS2): capable of inhibiting | IC50 (Pkd1): 3.3 µM | IC50 (Ptk6): > 5 µM | IC50 (EphA1): > 5 µM | effect on Pkd1-WT activity (in words) (Pkd1-WT [4]): do not affect Pkd1-WT activity | improvement in potency toward Src-AS2 (Src-AS2 (Ala gatekeeper); [5]): ~ ten-fold | IC50 (Pkd2): > 5 µM | IC50 (Ack): 1.3 µM
Structure (SMILES): CC(C)C[C@@H]1NC(=O)c2c1c1c3ccccc3n(CCCCN)c1c1[nH]c3ccccc3c21 [Star 12]
effect on v-Src-WT-mediated phosphorylation (in words) (v-Src-WT): little effect | activity towards Pkd1-AS1 (in words) (Pkd1-AS1): potent Pkd-AS1 inhibitors | activity towards Pkd1-AS2 (in words) (Pkd1-AS2): did not show activity | concentration giving robust inhibition of v-Src-AS1 mediated phosphorylation (v-Src-AS1): below 1 µM | relative potency against v-Src-AS1 in cells (in words) (v-Src-AS1): most potent inhibitor | activity towards EphA4-AS1 (in words) (EphA4-AS1): exhibited activity

Structure (SMILES): COC(=O)[C@@]1(O)C[C@H]2O[C@]1(C)n1c3ccccc3c3c4c(c5c6ccccc6n2c5c31)C(=O)NC4 [Star K252a, K252a]
share of all protein kinases targeted (same metric, more than 80% inhibition) (308 human kinases [2]): 49%

Structure (SMILES): O=C1NCc2c1c1c3ccccc3[nH]c1c1[nH]c3ccccc3c21 [Star K252c, K252c, reference compound]
activity towards Src-WT (in words) (Src-WT): complete loss of activity | activity/potency towards Src-AS1 (in words) (Src-AS1 (Gly gatekeeper)): complete loss of activity | activity towards Src-AS2 (in words) (Src-AS2 (Ala gatekeeper)): complete loss of activity

Structure (SMILES): CN[C@@H]1C[C@H]2O[C@@](C)([C@@H]1OC)n1c3ccccc3c3c4c(c5c6ccccc6n2c5c31)C(=O)NC4 [staurosporine]
share of all protein kinases targeted (same metric, more than 80% inhibition) (308 human kinases [2]): 72% | share of protein kinases potently targeted (308 human kinases [2]): ~ 80%
